VLA-4 inh = inhibition in a human VLA-4 binding assay; hit rate 0.2% among 330,000; VLA-4 expressing cells, ligand binding flow cytometry; inhibition, % (about 7 µM as worked out from the volumes in the protocol); P13612; in the data active = inhibition above about 50%
Target sequence (P13612 whole entry, looked up): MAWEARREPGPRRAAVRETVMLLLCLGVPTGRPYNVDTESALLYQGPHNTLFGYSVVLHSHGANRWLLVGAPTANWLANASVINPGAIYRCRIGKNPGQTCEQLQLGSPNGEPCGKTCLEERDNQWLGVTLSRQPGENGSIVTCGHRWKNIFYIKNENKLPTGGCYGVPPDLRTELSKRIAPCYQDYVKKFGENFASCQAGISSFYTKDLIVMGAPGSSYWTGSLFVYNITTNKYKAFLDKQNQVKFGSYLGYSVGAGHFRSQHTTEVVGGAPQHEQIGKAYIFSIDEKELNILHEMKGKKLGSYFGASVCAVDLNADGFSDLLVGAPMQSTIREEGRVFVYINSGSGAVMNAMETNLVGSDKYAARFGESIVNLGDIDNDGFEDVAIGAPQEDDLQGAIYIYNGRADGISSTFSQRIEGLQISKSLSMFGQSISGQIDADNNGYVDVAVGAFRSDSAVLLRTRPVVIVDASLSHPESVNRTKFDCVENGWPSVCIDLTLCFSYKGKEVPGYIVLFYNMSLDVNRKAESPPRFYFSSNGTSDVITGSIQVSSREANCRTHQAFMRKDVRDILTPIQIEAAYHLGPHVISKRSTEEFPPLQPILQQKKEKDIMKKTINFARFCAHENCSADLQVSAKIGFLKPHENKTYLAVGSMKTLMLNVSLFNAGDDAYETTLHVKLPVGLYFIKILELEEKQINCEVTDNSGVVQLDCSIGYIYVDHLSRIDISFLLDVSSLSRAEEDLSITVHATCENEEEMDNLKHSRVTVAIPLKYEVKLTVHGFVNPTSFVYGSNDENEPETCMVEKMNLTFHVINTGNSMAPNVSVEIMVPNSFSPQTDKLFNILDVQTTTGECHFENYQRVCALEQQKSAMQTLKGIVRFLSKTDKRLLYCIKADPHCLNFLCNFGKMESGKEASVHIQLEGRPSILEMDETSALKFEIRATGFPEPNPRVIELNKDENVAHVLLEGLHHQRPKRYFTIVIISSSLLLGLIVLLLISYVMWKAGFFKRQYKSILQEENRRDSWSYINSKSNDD
UPR CHOP act = apoptotic UPR (CHOP) activation | AID 449763 | hit rate 0.34% among 330,000 | CHO-CHOP luciferase reporter, luminescence; percent of tunicamycin response over DMSO baseline | activation, % at 10 µM;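 active = at 10 µM dose, activation of 40% or more, normalized to positive control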;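 also: 100% = tunicamycin at 10 µg/mL and 0% = DMSO alone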
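Assay system: CHO cells with stable CHOP pathway luciferase reporter; Buffer or medium: F12 plus 10% serum; Times: 16-18 h cell attachment, then 6 h compound exposure, 37 °C; Signal: luciferase luminescence; Read-out basis: percent activation relative to tunicamycin control; Control set: tunicamycin high control, DMSO low control.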
B2AR ag = activates human beta-2 adrenergic receptor causing internalization; P07550; Am2.2-beta2AR cells, FAP receptor internalization, flow cytometry; response, % (no concentration beside the values); hit rate 0.43% among 340,000;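 active = response above a set limit, near 3 SD of response in nonfluorescent compounds, cut at about 42% in these data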
UPR XBP1 act = adaptive UPR (XBP1) activation; CHO-XBP1 luciferase reporter, IRE1-XBP1 UPR activation, luminescence; percent of tunicamycin response, DMSO as zero; activation, % at 20 µM; hit rate 0.33% among 330,000; AID 463104;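 active = versus positive control, 20 µM dose yields 30% or more activation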;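 also: 100% = tunicamycin at 10 µg/mL and 0% = DMSO only wells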
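Assay system: IRE1-XBP1 luciferase reporter CHO line. Input: 1000 cells/well. Buffer or medium: F12 with 10% serum. Doses: 20 µM, 1% DMSO. Times: overnight seeding at 37 °C, 6 h compound treatment at 37 °C. Technique: Steady-Glo luciferase glow luminescence, 10 min after reagent addition.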
CHOP inhibitor = inhibitors of CHOP induction in ER stress response | CHO-K1 CHOP-promoter luciferase, tunicamycin-induced, 15-18 h | inhibition, % at 10 µM | hit rate 3.8% among 220,000;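 active = compounds that reduced the stress-induced luciferase reporter signal by more than about 70% of percent inhibition, limit read from the data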;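 also: 0% = tunicamycin plus vehicle and 100% = wells without tunicamycin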
The depositor's hits bear a star; i = inactive; x = not tested or not shown. The entries come from a sample that favours hits as a whole.

SMILES | VLA-4 inh | UPR CHOP act | B2AR ag | UPR XBP1 act | CHOP inhibitor
Cc1ccccc1Nc1nc(N)nc(CSc2ccc(F)cc2)n1 | 8 | 7 | -4 | -2 | -7
CC(C)CCSc1nc2c(c(=O)[nH]c(=O)n2C)n1CCc1ccccc1 | 15 | 0 | -4 | 7 | 88*
O=C(O)c1nn(Cc2csc(-c3ccccc3)n2)c(=O)c2ccccc12 | -8 | 1 | 4 | 17 | x
CCOc1ccc(/C=C2/SC(=S)N(n3c(C)ccc3C)C2=O)cc1 | 8 | 1 | 8 | -2 | 21
CCOC(=O)c1ccc(NC(=O)Nc2ccc3c4c(cccc24)C(=O)N3CC)cc1 | x | 2 | 30 | 7 | 83*
CNc1nc2cc([N+](=O)[O-])c([N+](=O)[O-])cc2nc1NC | 16 | x | 2 | x | 75*
CCOC(=O)C1=C(CP(=O)(c2ccccc2)c2ccccc2)NC(=O)NC1c1ccc(OC)cc1 (stereo unspecified) | 6 | 5 | 9 | -1 | 2
CC1Cc2ccccc2N1S(=O)(=O)c1cccc(C(=O)NCCCO)c1 (stereo unspecified) | -6 | -2 | 2 | -4 | 11
COc1ccc(CNC(=O)COC(=O)c2nc3nc(C)cc(C)n3n2)cc1 | -2 | 0 | 8 | -1 | x
CCc1ccc(C(=O)Cn2ncc(Cl)c(Cl)c2=O)cc1 | 10 | 37 | 40 | 0 | 3
COC(=O)c1ccccc1NC(=O)COC(=O)c1ccccc1N=Nc1ccc(N(C)C)cc1 | 5 | 1 | 14 | 6 | 2
COc1ccc(N=Cc2cc3c(cc2O)OC(N)=C(C#N)C3c2ccccc2)cc1 (stereo unspecified) | -11 | 3 | 1 | -1 | 80*
O=C(Nc1ccc(Cl)cc1)OC(CN1CCCCC1)C(F)(F)F (stereo unspecified) | 0 | -2 | 5 | -1 | 74*
CC(=O)c1ccccc1OCC(O)CN1CCN(C(c2ccccc2)c2ccccc2)CC1 (stereo unspecified) | 5 | 0 | 3 | -2 | 75*
COc1cccc2cc(-c3cn4ccc(C)cc4n3)c(=O)oc12 | -1 | 1 | -6 | -2 | x
Cc1cc(C)nc(-n2nc(C)c(Br)c2Nc2ccc(Br)cc2)n1 | -16 | 0 | -8 | 0 | 77*
O=C(Cc1cccs1)Nc1nc2c(ccc3ccccc32)s1 | 4 | 1 | 3 | -2 | 81*
Cc1ccc(C(=O)NCc2ccco2)cc1S(=O)(=O)N1CCCC1 | 0 | 0 | -3 | 1 | x
FC(F)(F)c1nc2ccccc2n2c(-c3ccc(Cl)cc3Cl)nnc12 | -14 | 2 | 5 | 1 | 28
O=C(NCC1CCCO1)C1CC(=O)N(c2ccc(Cl)cc2)C1 (stereo unspecified) | -4 | 1 | 2 | 0 | x
N=C(N)SCc1cn(-c2ccccc2)nc1-c1ccc(Br)cc1 | x | x | 21 | x | 106*
COc1cccc(NCc2cc(=O)oc3cc(-c4ccccc4)c(O)cc23)c1 | -1 | 3 | -1 | 0 | 82*
O=C(c1ccc(-c2ccccc2)cc1)c1ccc([N+](=O)[O-])cc1 | -14 | -1 | x | 4 | -9
CCCCN(C(=O)c1ccc(NC2CC2)c([N+](=O)[O-])c1)c1c(N)n(CCCC)c(=O)[nH]c1=O | x | -1 | 1 | 0 | x
N=c1c(-c2nc3ccccc3[nH]2)cc(C(=O)c2cccs2)nn1-c1ccccc1 | -5 | 3 | -1 | 4 | -53
SMILES | VLA-4 inh | UPR CHOP act | B2AR ag | UPR XBP1 act | CHOP inhibitor
Cc1noc(C)c1C(=O)OCC(=O)NCc1ccc(Cl)cc1 | 7 | 0 | 13 | -1 | x
O=C(NNC(=O)c1ccc(Cl)cc1Cl)Nc1ccccc1 | 8 | -2 | 3 | -3 | 54
CCn1cc(C(=O)O)c(=O)c2cc(F)c(N3CCNC(C)C3)c(F)c21 (stereo unspecified) | x | x | x | x | -11
COc1cccc(/C(O)=C/c2nc3ccc(C(=O)NCCc4ccc(Cl)cc4)cc3[nH]c2=O)c1 | x | x | -32 | x | 83*
O=C1C=C(c2ccc(F)cc2OCc2ccccc2)C[C@@H](c2ccc(F)cc2)C1 | 10 | 6 | 5 | 0 | x
Cc1ccc2c(c1)[C@@H]1[C@H](CO2)[C@H](c2ccccc2)[C@@]2(C)C(=O)N[C@H](C)C(=O)N12 | -5 | -2 | 0 | 1 | x
Nc1nc(Nc2ccccc2Br)nc(C(F)(F)F)n1 | 45 | 1 | 1 | 2 | 16
Cc1cccc(N2CCN(CC(=O)Nc3ccccc3[N+](=O)[O-])CC2)c1C | 12 | 2 | 7 | 0 | 77*
COc1ccc(Cl)cc1Nc1nc(NCCO)nc(N2CCCC2)n1 | 8 | -1 | 31 | 2 | 74*
O=C(Cn1c(COc2ccc(Cl)cc2)nc2ccccc21)NCC(F)(F)F | 14 | 3 | 12 | 0 | 16
CCCc1cc(=O)[nH]c(Nc2cc(OC)ccc2OC)n1 | 7 | -1 | -7 | -1 | 74*
Cc1cc(C(C)(C)C)cc(S(=O)(=O)Nc2ccc(O)c(C(=O)O)c2)c1C | 5 | 0 | 0 | -2 | 21
Cc1nc(SCC(=O)NCc2ccccc2)c2oc3ccccc3c2n1 | -1 | 1 | -2 | 1 | 72*
CCCOc1ccc(C(=O)C(CN2CCCC2)c2ccccc2)cc1 (stereo unspecified) | 11 | x | 2 | x | -57
Cc1ccccc1/C=C/C1=NCCN1 | -1 | 1 | -4 | -4 | 99*
O=C1N[C@@H](Cc2ccccc2)COC(=O)[C@H](Cc2ccc(F)cc2)C/C=C\C[C@H]1CC(=O)N(CCO)Cc1ccccc1 | 1 | 4 | 13 | 1 | x
Cc1ccc(CNC(=O)CSc2nc(N3CCCCC3)nc(N3CCCCC3)n2)cc1 | 16 | 1 | -1 | -4 | 71*
CCc1ccc(OCC(=O)Nc2cccc3c2CCCC3)cc1 | 24 | 0 | -3 | 3 | 79*
O=C1[C@@H]2Cc3c([nH]c4ccccc34)[C@@H](c3ccccc3)N2C(=O)[C@@H]2Cc3c([nH]c4ccccc34)[C@@H](c3ccccc3)N12 | x | x | x | x | 106*
CC(=O)c1ccc(NC(=S)N2CCN(CCN3C(=O)c4cccc5cccc(c45)C3=O)CC2)cc1 | 8 | -1 | 37 | -2 | -28
Cc1ccc(-c2nc3ncccc3o2)cc1NC(=O)c1cc2ccccc2o1 | -16 | -3 | 10 | -6 | 70*
COc1cc(-c2nc3ccccn3c2NCC2CCCO2)ccc1O (stereo unspecified) | -2 | 2 | -16 | -1 | -29
CC(C)CCNC(=O)CCC(=O)NNc1nc2ccccc2c2nc(-c3ccccc3)nn12 | -10 | 1 | 8 | 0 | 79*
O=C(Cc1ccc(S(=O)(=O)N2CCOCC2)s1)N(Cc1ccccc1)c1ccccc1 | 1 | 1 | -2 | -1 | x
Cc1ccc(C(C)C)c(OCC(=O)NN=C2CCCCCCC2)c1 | 0 | 1 | -2 | -1 | 83*
O=C(Cn1c(=O)sc2ccccc21)NCc1ccccn1 | -23 | 3 | 5 | 2 | 75*
O=c1cc(N2CCCCC2)c(-c2ccccc2)nn1Cc1ccc(Cl)cc1Cl | -6 | -2 | -12 | -4 | 5
CCN(Cc1cccs1)C(=O)CN1C(=O)NC(c2ccccc2)(c2ccccc2)C1=O | 1 | 0 | 2 | -2 | x
